Measurements taken from ChEMBL document CHEMBL3108680, “Diversity-oriented synthesis of α-aminophosphonates: a new class of potential anticancer agents” (Eur J Med Chem, 2013).
Activity calls are given as the source filed them. No cut-off for these calls is given here.

How the values were obtained:
Format in all cases: functional, cell-based
Jurkat [1] = experiment: Cytotoxicity against human Jurkat cells at 500 uM after 48 hrs by MTT assay
MG-63 [2] = experiment: Cytotoxicity against human MG63 cells at 500 uM after 48 hrs by MTT assay
COLO 320DM [3] = experiment: Cytotoxicity against human COLO320DM cells at 500 uM after 48 hrs by MTT assay
NCI-H23 [4] = experiment: Cytotoxicity against human NCI-H23 cells at 500 uM after 48 hrs by MTT assay
A549 [5] = experiment: Cytotoxicity against human A549 cells at 500 uM after 48 hrs by MTT assay
Jurkat [6] = experiment: Cytotoxicity against human Jurkat cells after 48 hrs by MTT assay
Procedure, shortened: (§1)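 Cells seeded at line-dependent densities, held 24 h compound-free, then exposed 48 h to six 2-fold dilutions (top […]). MTT (10 mg/ml PBS solution) added for 4 h at 37 °C; DMSO-solubilized formazan read at 570 nm. Three runs in triplicate.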

[7] = (§2) Cytotoxicity against human MG63 cells after 48 hrs by MTT assay; conditions: MG-63, 48 h
Procedure, shortened: (§3)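 Cells seeded at densities suited to their growth and incubated 24 h compound-free. They were then treated 48 h with six 2-fold serial dilutions, top […]. Viability was measured by MTT (added from a 10 mg/ml PBS solution; 4 h, 37 °C), followed by centrifugation, DMSO dissolution and A570. Run thrice in triplicate; mean ± SD, n = 3.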

MG-63 [8] = experiment: as §2; procedure, shortened: as §3
[9] = (§4) Cytotoxicity against human COLO320DM cells after 48 hrs by MTT assay; conditions: COLO 320DM
Procedure, shortened: as §1, with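 “Jurkat and Colo 320DM grown in RPMI 1640 with 10% FBS and 1% ampicillin; A549 in 90% DMEM with 10% FBS. Cells” for “Cells”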

COLO 320DM [10] = experiment: as §4
Procedure, shortened: as §1, with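 “Jurkat and Colo 320DM grown in RPMI 1640 with 10% FBS and 1% ampicillin; A549 in 90% DMEM with 10% FBS. Cells” for “Cells”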

NCI-H23 [11] = experiment: Cytotoxicity against human NCI-H23 cells after 48 hrs by MTT assay; conditions: for IC50: NCI-H23, 48 h; procedure, shortened: as §3
A549 [12] = experiment: Cytotoxicity against human A549 cells after 48 hrs by MTT assay; conditions: for IC50: A549, 48 h
Procedure, shortened: as §1, with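 “Jurkat and Colo 320DM grown in RPMI 1640 with 10% FBS and 1% ampicillin; A549 in 90% DMEM with 10% FBS. Cells” for “Cells”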

MG-63 [13] = experiment: Cytotoxicity against human MG63 cells at 250 uM after 48 hrs by MTT assay
NCI-H23 [14] = experiment: Cytotoxicity against human NCI-H23 cells at 250 uM after 48 hrs by MTT assay
Jurkat [15] = experiment: Cytotoxicity against human Jurkat cells at 200 uM after 48 hrs by MTT assay
COLO 320DM [16] = experiment: Cytotoxicity against human COLO320DM cells at 200 uM after 48 hrs by MTT assay
A549 [17] = experiment: Cytotoxicity against human A549 cells at 200 uM after 48 hrs by MTT assay
Jurkat [18] = experiment: Cytotoxicity against human Jurkat cells at 100 uM after 48 hrs by MTT assay

Row | Structure (SMILES) | IC50 (Jurkat [6]) [µM] | inhibition (Jurkat [6]) | IC50 [7] [µM] | inhibition (MG-63 [8]) | IC50 [9] [µM] | inhibition (COLO 320DM [10]) | inhibition (NCI-H23 [11]) | IC50 (NCI-H23 [11]) [µM] | inhibition (A549 [12]) | IC50 (A549 [12]) [µM] | further results
1 | CCCCOP(=O)(OCCCC)C(N[C@@H](C)c1ccccc1)c1ccc2c(c1)OCO2 (stereo partly specified) | – | – | – | – | – | – | – | – | – | – | inhibition (Jurkat [1]): inactive; inhibition (MG-63 [2]): inactive; inhibition (COLO 320DM [3]): inactive; inhibition (NCI-H23 [4]): inactive; inhibition (A549 [5]): inactive
2 | CCCCOP(=O)(OCCCC)C(Nc1cccc(F)c1)c1ccc2c(c1)OCO2 (stereo unspecified) | > 500 | Dose-dependent effect | 122 | Dose-dependent effect | 80.3 | Dose-dependent effect | Dose-dependent effect | 95.8 | Dose-dependent effect | 364 | –
3 | O=P(Oc1ccccc1)(Oc1ccccc1)C(Nc1cccc(F)c1)c1ccc2c(c1)OCO2 (stereo unspecified) | 490 | Dose-dependent effect | – | – | – | – | Dose-dependent effect | 48.2 | – | – | inhibition (MG-63 [2]): inactive; inhibition (COLO 320DM [3]): inactive; inhibition (A549 [5]): inactive
4 | CCCCOP(=O)(OCCCC)C(Nc1ccc2c(c1)OCO2)c1ccc2c(c1)OCO2 (stereo unspecified) | 80 | Dose-dependent effect | – | – | 66.5 | Dose-dependent effect | – | – | Dose-dependent effect | 192 | inhibition (MG-63 [13]): inactive; inhibition (NCI-H23 [14]): inactive
5 | CCCCOP(=O)(OCCCC)C(N[C@H](C)c1ccccc1)c1ccc2c(c1)OCO2 (stereo partly specified) | 4 | Dose-dependent effect | 13.6 | Dose-dependent effect | 15.8 | Dose-dependent effect | Dose-dependent effect | 28.6 | Dose-dependent effect | 43.4 | –
6 | CCCCOP(=O)(OCCCC)C(Nc1ccccc1C)c1ccc2c(c1)OCO2 (stereo unspecified) | > 500 | Dose-dependent effect | – | – | – | – | – | – | – | – | inhibition (MG-63 [2]): inactive; inhibition (COLO 320DM [3]): inactive; inhibition (NCI-H23 [4]): inactive; inhibition (A549 [5]): inactive
7 | O=c1[nH]cc(F)c(=O)[nH]1 [FLUOROURACIL] | – | – | – | – | 2 | Dose-dependent effect | – | – | – | – | –
8 | CCOP(=O)(OCC)C(Nc1ccccc1)c1ccc(OC)cc1 (stereo unspecified) | – | – | 106 | Dose-dependent effect | – | – | Dose-dependent effect | 53.8 | – | – | inhibition (Jurkat [15]): inactive; inhibition (COLO 320DM [16]): inactive; inhibition (A549 [17]): inactive
9 | CCOP(=O)(OCC)C(Nc1ccccc1)c1ccc([N+](=O)[O-])cc1 (stereo unspecified) | – | – | 31.9 | Dose-dependent effect | 42.1 | Dose-dependent effect | Dose-dependent effect | 37.4 | Dose-dependent effect | 57.5 | inhibition (Jurkat [18]): inactive
10 | CO[C@@]12[C@H](COC(N)=O)C3=C(C(=O)C(C)=C(N)C3=O)N1C[C@@H]1N[C@@H]12 [MITOMYCIN] | – | – | – | – | – | – | Dose-dependent effect | 2 | – | – | –
11 | CCCCOP(=O)(OCCCC)C(Nc1cccc(Cl)c1)c1ccc2c(c1)OCO2 (stereo unspecified) | > 500 | Dose-dependent effect | 108 | Dose-dependent effect | 93 | Dose-dependent effect | Dose-dependent effect | 77.2 | Dose-dependent effect | 263 | –
12 | CCOP(=O)(OCC)C(Nc1ccccc1O)c1ccc2c(c1)OCO2 (stereo unspecified) | > 500 | Dose-dependent effect | 115 | Dose-dependent effect | 79.4 | Dose-dependent effect | Dose-dependent effect | 190 | Dose-dependent effect | 278 | –
13 | CCOP(=O)(OCC)C(Nc1ccccc1)c1ccc(F)cc1 (stereo unspecified) | – | – | – | – | 160 | Dose-dependent effect | – | – | – | – | inhibition (Jurkat [1]): inactive; inhibition (MG-63 [2]): inactive; inhibition (NCI-H23 [4]): inactive; inhibition (A549 [5]): inactive
14 | CCOP(=O)(OCC)C(Nc1ccccc1)c1ccc(OC)c(OC)c1 (stereo unspecified) | – | – | 34 | Dose-dependent effect | 36.4 | Dose-dependent effect | Dose-dependent effect | 39.5 | Dose-dependent effect | 74.1 | inhibition (Jurkat [18]): inactive
15 | CCOP(=O)(OCC)C(Nc1c(C)cccc1C)c1ccc2c(c1)OCO2 (stereo unspecified) | > 500 | Dose-dependent effect | 114 | Dose-dependent effect | 105 | Dose-dependent effect | Dose-dependent effect | 248 | Dose-dependent effect | > 500 | –
16 | COc1cccc2c1C(=O)c1c(O)c3c(c(O)c1C2=O)C[C@@](O)(C(=O)CO)C[C@@H]3O[C@H]1C[C@H](N)[C@H](O)[C@H](C)O1 [DOXORUBICIN] | – | – | 3.17 | Dose-dependent effect | – | – | – | – | Dose-dependent effect | 4 | –
17 | CCOP(=O)(OCC)C(Nc1ccccc1)c1ccc2c(c1)OCO2 (stereo unspecified) | > 500 | Dose-dependent effect | 68.8 | Dose-dependent effect | 92 | Dose-dependent effect | Dose-dependent effect | 65.8 | Dose-dependent effect | 134 | –
18 | CCOP(=O)(OCC)C(Nc1ccccc1)c1ccc(OC)c(O)c1 (stereo unspecified) | 57 | Dose-dependent effect | 37.5 | Dose-dependent effect | 47.9 | Dose-dependent effect | Dose-dependent effect | 39.7 | Dose-dependent effect | 62.4 | –
19 | CC/C(=C(\c1ccccc1)c1ccc(OCCN(C)C)cc1)c1ccccc1 | – | Dose-dependent effect | – | – | – | – | – | – | – | – | –
